Experimental data taken from article PMC7810372 (Science Advances, 2021).
Blank lines part the entries; values can stand above or below the compound they belong to.

Assays:
[1] = target: T1, HDAC6 (Homo sapiens, UniProt Q9UBN7); experiment: HDAC inhibitory assay; type: biochemical
T1 sequence (Q9UBN7 1-1215): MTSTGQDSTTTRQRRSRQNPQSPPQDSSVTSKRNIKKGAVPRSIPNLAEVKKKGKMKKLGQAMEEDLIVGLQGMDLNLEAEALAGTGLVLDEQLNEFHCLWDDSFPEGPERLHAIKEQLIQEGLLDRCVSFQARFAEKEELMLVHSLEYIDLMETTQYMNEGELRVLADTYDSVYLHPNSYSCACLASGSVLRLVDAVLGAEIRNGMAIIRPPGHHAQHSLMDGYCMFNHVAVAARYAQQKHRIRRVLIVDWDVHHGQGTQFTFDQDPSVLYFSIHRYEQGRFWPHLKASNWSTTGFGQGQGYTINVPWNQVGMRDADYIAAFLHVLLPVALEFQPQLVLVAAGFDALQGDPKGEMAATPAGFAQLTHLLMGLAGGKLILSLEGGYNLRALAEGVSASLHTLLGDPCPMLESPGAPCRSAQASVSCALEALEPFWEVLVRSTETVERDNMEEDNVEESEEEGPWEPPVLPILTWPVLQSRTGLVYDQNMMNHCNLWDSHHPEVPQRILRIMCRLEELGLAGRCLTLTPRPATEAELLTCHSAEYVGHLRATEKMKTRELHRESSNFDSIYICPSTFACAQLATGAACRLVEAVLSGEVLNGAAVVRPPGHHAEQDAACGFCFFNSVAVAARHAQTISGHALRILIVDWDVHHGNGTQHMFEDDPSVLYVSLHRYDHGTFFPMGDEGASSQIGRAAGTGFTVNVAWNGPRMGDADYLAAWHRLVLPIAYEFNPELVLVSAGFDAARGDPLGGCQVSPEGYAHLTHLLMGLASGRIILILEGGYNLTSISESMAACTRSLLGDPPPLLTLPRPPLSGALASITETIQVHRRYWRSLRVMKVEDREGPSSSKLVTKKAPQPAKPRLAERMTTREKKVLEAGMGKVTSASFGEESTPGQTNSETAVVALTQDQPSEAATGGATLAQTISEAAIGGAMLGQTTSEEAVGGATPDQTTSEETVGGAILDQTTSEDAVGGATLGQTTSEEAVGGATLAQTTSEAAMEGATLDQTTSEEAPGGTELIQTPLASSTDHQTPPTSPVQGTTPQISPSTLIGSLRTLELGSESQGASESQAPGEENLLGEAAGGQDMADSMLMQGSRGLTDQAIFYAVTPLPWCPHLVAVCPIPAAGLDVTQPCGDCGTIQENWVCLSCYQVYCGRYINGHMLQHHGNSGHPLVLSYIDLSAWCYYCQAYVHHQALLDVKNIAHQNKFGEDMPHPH

[2] = target: HDAC1 (Homo sapiens, UniProt Q13547); experiment: HDAC inhibitory assay; type: biochemical
Sequence of HDAC1 (Q13547 whole entry): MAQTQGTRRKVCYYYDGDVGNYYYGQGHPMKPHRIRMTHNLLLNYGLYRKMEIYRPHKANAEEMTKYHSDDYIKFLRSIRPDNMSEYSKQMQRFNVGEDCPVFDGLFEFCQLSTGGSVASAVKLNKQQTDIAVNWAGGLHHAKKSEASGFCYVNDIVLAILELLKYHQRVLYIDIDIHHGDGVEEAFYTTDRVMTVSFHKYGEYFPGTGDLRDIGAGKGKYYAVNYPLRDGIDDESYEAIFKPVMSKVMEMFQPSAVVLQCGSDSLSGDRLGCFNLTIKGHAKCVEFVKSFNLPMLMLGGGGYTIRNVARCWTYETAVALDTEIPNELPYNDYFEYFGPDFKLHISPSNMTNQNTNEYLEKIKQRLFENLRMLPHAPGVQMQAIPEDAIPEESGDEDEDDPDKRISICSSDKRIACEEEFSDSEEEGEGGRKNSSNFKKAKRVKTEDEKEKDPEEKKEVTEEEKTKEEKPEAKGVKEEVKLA

[3] = target: T2, HDAC7 (Homo sapiens, UniProt Q8WUI4); experiment: HDAC inhibitory assay; type: biochemical
T2 sequence (Q8WUI4 1-952): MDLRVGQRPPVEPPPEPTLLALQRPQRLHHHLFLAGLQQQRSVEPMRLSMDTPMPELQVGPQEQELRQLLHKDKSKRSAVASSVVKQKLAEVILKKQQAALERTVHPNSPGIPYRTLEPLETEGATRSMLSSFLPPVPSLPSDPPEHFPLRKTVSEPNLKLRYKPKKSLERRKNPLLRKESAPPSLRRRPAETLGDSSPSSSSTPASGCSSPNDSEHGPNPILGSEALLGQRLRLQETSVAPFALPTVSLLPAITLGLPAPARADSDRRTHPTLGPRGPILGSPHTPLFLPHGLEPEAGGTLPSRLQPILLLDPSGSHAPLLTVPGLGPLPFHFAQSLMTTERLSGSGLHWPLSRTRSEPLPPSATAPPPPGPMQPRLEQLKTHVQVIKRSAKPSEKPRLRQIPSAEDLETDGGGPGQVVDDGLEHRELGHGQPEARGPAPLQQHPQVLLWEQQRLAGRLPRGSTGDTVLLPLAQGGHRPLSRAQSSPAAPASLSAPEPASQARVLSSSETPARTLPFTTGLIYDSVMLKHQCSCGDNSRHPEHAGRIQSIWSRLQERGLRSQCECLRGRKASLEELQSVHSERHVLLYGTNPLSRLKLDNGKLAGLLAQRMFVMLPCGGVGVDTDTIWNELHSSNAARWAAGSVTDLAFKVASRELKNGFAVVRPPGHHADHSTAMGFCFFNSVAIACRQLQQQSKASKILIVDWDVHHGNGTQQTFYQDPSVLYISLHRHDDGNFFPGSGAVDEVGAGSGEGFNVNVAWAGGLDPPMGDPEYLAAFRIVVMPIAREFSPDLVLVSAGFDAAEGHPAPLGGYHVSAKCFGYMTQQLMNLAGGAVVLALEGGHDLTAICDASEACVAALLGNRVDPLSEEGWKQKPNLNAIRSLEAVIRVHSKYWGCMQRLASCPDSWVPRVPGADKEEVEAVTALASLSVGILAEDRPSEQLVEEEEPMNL

[4] = target: T3, HDAC8 (Homo sapiens, UniProt Q9BY41); experiment: HDAC inhibitory assay; type: biochemical
T3 sequence (Q9BY41 1-377): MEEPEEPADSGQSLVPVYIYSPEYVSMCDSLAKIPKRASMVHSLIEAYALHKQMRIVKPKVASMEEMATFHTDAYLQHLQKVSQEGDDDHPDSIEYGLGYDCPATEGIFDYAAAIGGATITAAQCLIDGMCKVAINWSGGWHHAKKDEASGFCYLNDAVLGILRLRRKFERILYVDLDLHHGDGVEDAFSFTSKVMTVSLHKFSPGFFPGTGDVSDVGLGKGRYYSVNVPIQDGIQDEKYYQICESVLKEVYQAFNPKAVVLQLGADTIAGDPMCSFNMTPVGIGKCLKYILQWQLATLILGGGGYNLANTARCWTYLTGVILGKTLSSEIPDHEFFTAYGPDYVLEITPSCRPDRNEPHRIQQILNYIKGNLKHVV

[5] = tested on: glucose transporter 1, hexokinase II; settings: cited from earlier work
[6] = tested on: MDA231 cells; experiment: Extracellular flux assay, ECAR; type: cell-based, human; settings: 2 µM, 24 hrs
Summary of the method: (§1)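 Seahorse XF96: cells were seeded for 24 h, then treated for a further 24 h. One hour before the run they were changed to XF Base medium, pH 7.4, with 1 mM L-glutamine. ECAR was read three times at baseline and three times after each sequential injection of glucose (10 mM), oligomycin (1 µM) and 2-DG (50 mM). Readings were protein-normalized, baseline-subtracted and expressed as fold change versus DMSO.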

[7] = tested on: BT-549 cells; experiment: Extracellular flux assay, ECAR; type: cell-based, human; settings: 2 µM, 24 hrs
Summary of the method: as §1

[8] = tested on: MDA231 BAX/BAK knockdown (siRNA) cells; experiment: Drug screen and low-throughput cell viability; type: cell-based, human; settings: 48 hr treatment, CellTiter-Glo % survival, BAX/BAK KD versus control
[9] = tested on: aldolase in BT-549 cells; experiment: Aldolase activity assay; type: cell-based, human; settings: 24 hr treatment
Summary of the method: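 Cells (1×10^6 for MDA231) were exposed to test compound for 24 h. Aldolase or GAPDH activity was then measured with a commercial kit following the maker's protocol. Values were normalized to protein concentration and expressed as fold change relative to DMSO.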

inhibition of HDAC activity [1]: inhibits the activity
inhibition of HDAC activity [2]: inhibits the activity
inhibition of HDAC activity [3]: inhibits the activity
inhibition of HDAC activity [4]: inhibits the activity
SMILES: O=C(CCCCCCC(=O)Nc1ccccc1)NO [SAHA, suberoylanilide hydroxamic acid]

SMILES: CCCC(CCC)C(=O)O [valproate]
glucose transporter 1 [5]: reduction in the glucose transporter 1
hexokinase II activity [5]: reduction in hexokinase II activity

SMILES: O=C(CCCCCCC(=O)Nc1ccc([C@H]2O[C@@H](CSc3nc(-c4ccccc4)c(-c4ccccc4)o3)C[C@@H](c3ccc(CO)cc3)O2)cc1)NO [tubacin]
extracellular acidification rate (ECAR) [6]: reduction
glycolysis and glycolytic capacity (ECAR) [7]: confirmed all the above results

SMILES: COc1cc([C@@H]2c3cc4c(cc3[C@@H](O[C@@H]3O[C@@H]5CO[C@@H](C)O[C@H]5[C@H](O)[C@H]3O)[C@H]3COC(=O)[C@H]23)OCO4)cc(OC)c1O [etoposide]
response to apoptosis-inducing agents [8]: broadly resistant

SMILES: CN(C)CC[C@H](CSc1ccccc1)Nc1ccc(S(=O)(=O)NC(=O)c2ccc(N3CCN(Cc4ccccc4-c4ccc(Cl)cc4)CC3)cc2)cc1[N+](=O)[O-] [ABT-737]
response to apoptosis-inducing agents [8]: broadly resistant

SMILES: O=C(CCCCCCNC(=O)c1cnc(N(c2ccccc2)c2ccccc2Cl)nc1)NO [ACY-241]
glycolysis and glycolytic capacity (ECAR) ([7]; 1 µM): confirmed all the above results

SMILES: O=C(CCCCCCNC(=O)c1cnc(N(c2ccccc2)c2ccccc2)nc1)NO [ACY-1215]
aldolase enzymatic activity [9]: reduced aldolase activity
